Source: ChEMBL document CHEMBL5705885, “CYT387, a selective JAK1/JAK2 inhibitor: in vitro assessment of kinase selectivity and preclinical studies using cell lines and primary cells from polycythemia vera patients” (Leukemia, 2009)
pIC50: −log10 of the molar value.

What was measured:
[1] = biological target: Death-associated protein kinase 3 (Homo sapiens, UniProt O43293); assay: Inhibition of DAPK3 (unknown origin)
[2] = biological target: Mitogen-activated protein kinase 11 (Homo sapiens, UniProt Q15759); assay: Inhibition of MAPK11 (unknown origin)
[3] = biological target: Protein-tyrosine kinase 6 (Homo sapiens, UniProt Q13882); assay: Inhibition of PTK6 (unknown origin)
[4] = biological target: Myosin light chain kinase 2, skeletal/cardiac muscle (Homo sapiens, UniProt Q9H1R3); assay: Inhibition of MYLK2 (unknown origin)
[5] = biological target: AMP-activated protein kinase (AMPK) alpha-1/beta-1/gamma-1 (Homo sapiens, UniProt P54619+Q13131+Q9Y478); assay: Inhibition of AMPK alpha1/beta1/gamma1 (unknown origin); assay type: protein-complex assay
[6] = biological target: Mitogen-activated protein kinase 9 (Homo sapiens) (UniProt P45984); settings: dose 100.0 nM
Mitogen-activated protein kinase 9 (Homo sapiens), sequence (P45984 whole entry, looked up): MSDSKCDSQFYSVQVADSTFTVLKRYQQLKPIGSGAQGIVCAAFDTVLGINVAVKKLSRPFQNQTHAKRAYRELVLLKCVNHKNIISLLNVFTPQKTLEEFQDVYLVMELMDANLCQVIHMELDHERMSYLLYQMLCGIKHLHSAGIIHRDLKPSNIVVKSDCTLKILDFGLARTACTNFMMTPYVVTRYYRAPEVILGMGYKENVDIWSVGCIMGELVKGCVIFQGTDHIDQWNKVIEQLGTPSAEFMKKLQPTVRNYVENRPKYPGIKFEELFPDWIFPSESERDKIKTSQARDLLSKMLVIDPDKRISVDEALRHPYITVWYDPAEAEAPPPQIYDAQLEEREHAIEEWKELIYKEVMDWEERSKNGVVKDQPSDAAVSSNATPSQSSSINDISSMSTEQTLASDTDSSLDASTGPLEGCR

[7] = biological target: Aurora kinase B (Homo sapiens, UniProt Q96GD4); settings: dose 100.0 nM
[8] = biological target: Tyrosine-protein kinase Fes/Fps (Homo sapiens, UniProt P07332); assay: Inhibition of FES (unknown origin)
[9] = biological target: Vascular endothelial growth factor receptor 1 (Homo sapiens, UniProt P17948); assay: Inhibition of FLT1 (unknown origin)
Vascular endothelial growth factor receptor 1, sequence (P17948 whole entry): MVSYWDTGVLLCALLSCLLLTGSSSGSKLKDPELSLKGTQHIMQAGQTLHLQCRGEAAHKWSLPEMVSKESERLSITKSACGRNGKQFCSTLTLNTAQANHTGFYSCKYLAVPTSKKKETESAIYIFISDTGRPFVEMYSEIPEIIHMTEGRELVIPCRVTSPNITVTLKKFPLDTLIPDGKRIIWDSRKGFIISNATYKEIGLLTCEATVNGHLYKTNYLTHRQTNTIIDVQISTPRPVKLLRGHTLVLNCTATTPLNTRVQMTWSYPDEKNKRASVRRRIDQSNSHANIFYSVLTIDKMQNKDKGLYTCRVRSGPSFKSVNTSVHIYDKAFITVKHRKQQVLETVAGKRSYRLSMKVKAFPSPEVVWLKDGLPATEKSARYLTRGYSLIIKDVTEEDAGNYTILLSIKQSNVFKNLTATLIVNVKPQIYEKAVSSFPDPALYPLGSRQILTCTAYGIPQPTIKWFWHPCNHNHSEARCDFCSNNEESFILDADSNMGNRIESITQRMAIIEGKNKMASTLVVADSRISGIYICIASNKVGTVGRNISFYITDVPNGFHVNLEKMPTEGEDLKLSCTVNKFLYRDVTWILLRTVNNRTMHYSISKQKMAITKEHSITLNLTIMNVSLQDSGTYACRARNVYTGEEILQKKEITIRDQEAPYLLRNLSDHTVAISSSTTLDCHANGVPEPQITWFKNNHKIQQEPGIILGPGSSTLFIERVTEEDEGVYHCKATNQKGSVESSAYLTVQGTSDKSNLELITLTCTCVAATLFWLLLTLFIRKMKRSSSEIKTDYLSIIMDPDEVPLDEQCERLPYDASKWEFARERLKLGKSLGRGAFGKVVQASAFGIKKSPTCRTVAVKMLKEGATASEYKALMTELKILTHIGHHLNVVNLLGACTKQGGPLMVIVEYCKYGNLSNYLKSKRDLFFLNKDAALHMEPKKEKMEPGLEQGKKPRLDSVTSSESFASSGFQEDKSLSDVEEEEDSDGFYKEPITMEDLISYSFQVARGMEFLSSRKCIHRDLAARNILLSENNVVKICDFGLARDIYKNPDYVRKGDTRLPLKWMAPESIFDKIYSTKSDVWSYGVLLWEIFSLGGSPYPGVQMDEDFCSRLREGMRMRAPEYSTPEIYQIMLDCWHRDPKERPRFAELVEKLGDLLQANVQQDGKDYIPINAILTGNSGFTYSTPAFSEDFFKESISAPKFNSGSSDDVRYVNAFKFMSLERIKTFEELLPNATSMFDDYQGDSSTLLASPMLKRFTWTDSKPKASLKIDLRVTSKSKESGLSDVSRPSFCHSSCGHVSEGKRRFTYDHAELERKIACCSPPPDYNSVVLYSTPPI

[10] = biological target: Dual specificity protein kinase CLK2 (Homo sapiens, UniProt P49760); assay: Inhibition of CLK2 (unknown origin)
[11] = tested on: BaF3; assay: Antiproliferative activity against mouse BaF3 cells harboring JAK2V617F mutant measured after 72 hrs by Alamar blue staining based analysis; assay type: functional, cell-based; settings: BaF3, 72 h
Procedure, shortened: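 Ba/F3 murine cells expressing JAK2V617F or MPLW515L. Compound stocks in DMSO were diluted into culture medium. After 72 h at 37 °C in 5% CO2, proliferation was quantified with the Alamar Blue assay.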

[12] = biological target: Protein kinase C gamma type (Homo sapiens, UniProt P05129); settings: dose 100.0 nM
[13] = biological target: Ephrin type-B receptor 3 (Homo sapiens, UniProt P54753); assay: Inhibition of EPHB3 (unknown origin)
[14] = biological target: Homeodomain-interacting protein kinase 1 (Homo sapiens, UniProt Q86Z02); assay: Inhibition of HIPK1 (unknown origin)
[15] = biological target: Ephrin type-B receptor 1 (Homo sapiens) (UniProt P54762); settings: dose 100.0 nM
Ephrin type-B receptor 1 (Homo sapiens), sequence (P54762 whole entry): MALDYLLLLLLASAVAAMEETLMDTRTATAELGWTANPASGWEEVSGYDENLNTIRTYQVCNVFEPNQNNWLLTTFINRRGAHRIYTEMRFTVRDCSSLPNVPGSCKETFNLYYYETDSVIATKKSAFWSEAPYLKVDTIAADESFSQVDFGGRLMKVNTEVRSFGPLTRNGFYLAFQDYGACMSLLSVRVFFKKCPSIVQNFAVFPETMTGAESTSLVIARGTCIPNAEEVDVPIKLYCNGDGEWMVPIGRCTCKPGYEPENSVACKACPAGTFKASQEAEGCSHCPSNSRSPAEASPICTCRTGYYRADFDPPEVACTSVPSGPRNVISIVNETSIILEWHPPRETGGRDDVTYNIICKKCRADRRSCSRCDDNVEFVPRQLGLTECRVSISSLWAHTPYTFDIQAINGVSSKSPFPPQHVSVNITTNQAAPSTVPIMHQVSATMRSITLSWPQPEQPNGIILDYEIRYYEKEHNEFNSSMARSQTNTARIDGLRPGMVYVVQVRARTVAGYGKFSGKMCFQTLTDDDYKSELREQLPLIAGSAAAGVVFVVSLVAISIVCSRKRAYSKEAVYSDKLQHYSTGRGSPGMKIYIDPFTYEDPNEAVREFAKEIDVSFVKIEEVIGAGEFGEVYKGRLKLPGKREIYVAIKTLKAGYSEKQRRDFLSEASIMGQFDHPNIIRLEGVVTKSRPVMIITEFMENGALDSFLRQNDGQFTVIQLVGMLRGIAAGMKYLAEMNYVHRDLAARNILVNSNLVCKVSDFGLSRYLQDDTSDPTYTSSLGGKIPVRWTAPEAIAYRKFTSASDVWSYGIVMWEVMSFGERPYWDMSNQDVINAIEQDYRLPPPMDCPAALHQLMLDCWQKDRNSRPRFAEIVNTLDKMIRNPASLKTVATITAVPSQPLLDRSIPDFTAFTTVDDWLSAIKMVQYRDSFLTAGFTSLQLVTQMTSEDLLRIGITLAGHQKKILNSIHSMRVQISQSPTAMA

[16] = biological target: High affinity nerve growth factor receptor (Homo sapiens, UniProt P04629); settings: dose 100.0 nM
[17] = biological target: RAF proto-oncogene serine/threonine-protein kinase (Homo sapiens, UniProt P04049, Y340D); assay: Inhibition of RAF1 Y340D (unknown origin)
[18] = biological target: Serine/threonine-protein kinase D2 (Homo sapiens, UniProt Q9BZL6); assay: Inhibition of PRKD2 (unknown origin)
[19] = biological target: Ribosomal protein S6 kinase beta-1 (Homo sapiens, UniProt P23443); assay: Inhibition of RPS6KB1 (unknown origin)
[20] = biological target: Leukocyte tyrosine kinase receptor (Homo sapiens, UniProt P29376); assay: Inhibition of LTK (unknown origin)
[21] = biological target: Macrophage-stimulating protein receptor (Homo sapiens, UniProt Q04912); settings: dose 100.0 nM
[22] = biological target: Dual specificity tyrosine-phosphorylation-regulated kinase 1A (Homo sapiens, UniProt Q13627); assay: Inhibition of DYRK1A (unknown origin)
[23] = biological target: Ribosomal protein S6 kinase alpha-5 (Homo sapiens, UniProt O75582); assay: Inhibition of RPS6KA5 (unknown origin)
[24] = biological target: Serine/threonine-protein kinase D1 (Homo sapiens) (UniProt Q15139); settings: dose 100.0 nM
[25] = biological target: T1, Dual specificity protein kinase CLK1 (Homo sapiens, UniProt P49759); settings: dose 100.0 nM
[26] = biological target: cAMP-dependent protein kinase catalytic subunit alpha (Homo sapiens, UniProt P17612); assay: Inhibition of PRKACA (unknown origin)
[27] = biological target: Aurora kinase C (Homo sapiens, UniProt Q9UQB9); assay: Inhibition of AURKC (unknown origin)
[28] = biological target: Serine/threonine-protein kinase PLK3 (Homo sapiens, UniProt Q9H4B4); assay: Inhibition of PLK3 (unknown origin)
[29] = biological target: BDNF/NT-3 growth factors receptor (Homo sapiens, UniProt Q16620); assay: Inhibition of NTRK2 (unknown origin)
[30] = biological target: Cyclin-dependent kinase 1/cyclin B1 (Homo sapiens) (UniProt P06493+P14635); settings: dose 100.0 nM
Cyclin-dependent kinase 1/cyclin B1 (Homo sapiens), sequence (P06493 whole entry, looked up): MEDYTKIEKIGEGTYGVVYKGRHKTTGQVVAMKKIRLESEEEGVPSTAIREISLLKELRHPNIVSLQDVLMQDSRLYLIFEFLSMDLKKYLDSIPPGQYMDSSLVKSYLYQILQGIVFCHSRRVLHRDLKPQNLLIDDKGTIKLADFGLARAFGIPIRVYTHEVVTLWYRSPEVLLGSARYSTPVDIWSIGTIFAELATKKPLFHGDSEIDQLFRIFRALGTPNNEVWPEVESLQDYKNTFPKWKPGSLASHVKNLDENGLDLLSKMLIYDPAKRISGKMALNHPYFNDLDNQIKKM
Cyclin-dependent kinase 1/cyclin B1 (Homo sapiens), sequence (P14635 whole entry, looked up): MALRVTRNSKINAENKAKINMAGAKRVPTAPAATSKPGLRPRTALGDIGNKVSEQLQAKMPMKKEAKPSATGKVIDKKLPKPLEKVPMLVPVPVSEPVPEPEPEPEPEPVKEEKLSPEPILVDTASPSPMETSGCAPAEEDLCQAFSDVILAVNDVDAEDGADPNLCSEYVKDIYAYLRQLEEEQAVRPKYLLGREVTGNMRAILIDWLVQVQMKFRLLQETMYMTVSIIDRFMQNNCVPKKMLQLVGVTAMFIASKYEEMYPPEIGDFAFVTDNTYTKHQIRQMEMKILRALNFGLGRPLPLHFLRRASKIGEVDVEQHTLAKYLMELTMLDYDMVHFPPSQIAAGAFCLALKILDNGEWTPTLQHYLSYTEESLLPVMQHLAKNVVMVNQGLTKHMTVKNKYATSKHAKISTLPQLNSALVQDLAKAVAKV

[31] = biological target: Activin receptor type-1B (Homo sapiens, UniProt P36896); assay: Inhibition of ACVR1B (unknown origin)
[32] = biological target: Cyclin-dependent kinase 5/CDK5 activator 1 (Homo sapiens) (UniProt Q00535+Q15078); settings: dose 100.0 nM
[33] = biological target: T2, Serine/threonine-protein kinase MARK1 (Homo sapiens, UniProt Q9P0L2); settings: dose 100.0 nM
[34] = biological target: PAS domain-containing serine/threonine-protein kinase (Homo sapiens, UniProt Q96RG2); assay: Inhibition of PASK (unknown origin)
PAS domain-containing serine/threonine-protein kinase, sequence (Q96RG2 whole entry, the tested form may be a part): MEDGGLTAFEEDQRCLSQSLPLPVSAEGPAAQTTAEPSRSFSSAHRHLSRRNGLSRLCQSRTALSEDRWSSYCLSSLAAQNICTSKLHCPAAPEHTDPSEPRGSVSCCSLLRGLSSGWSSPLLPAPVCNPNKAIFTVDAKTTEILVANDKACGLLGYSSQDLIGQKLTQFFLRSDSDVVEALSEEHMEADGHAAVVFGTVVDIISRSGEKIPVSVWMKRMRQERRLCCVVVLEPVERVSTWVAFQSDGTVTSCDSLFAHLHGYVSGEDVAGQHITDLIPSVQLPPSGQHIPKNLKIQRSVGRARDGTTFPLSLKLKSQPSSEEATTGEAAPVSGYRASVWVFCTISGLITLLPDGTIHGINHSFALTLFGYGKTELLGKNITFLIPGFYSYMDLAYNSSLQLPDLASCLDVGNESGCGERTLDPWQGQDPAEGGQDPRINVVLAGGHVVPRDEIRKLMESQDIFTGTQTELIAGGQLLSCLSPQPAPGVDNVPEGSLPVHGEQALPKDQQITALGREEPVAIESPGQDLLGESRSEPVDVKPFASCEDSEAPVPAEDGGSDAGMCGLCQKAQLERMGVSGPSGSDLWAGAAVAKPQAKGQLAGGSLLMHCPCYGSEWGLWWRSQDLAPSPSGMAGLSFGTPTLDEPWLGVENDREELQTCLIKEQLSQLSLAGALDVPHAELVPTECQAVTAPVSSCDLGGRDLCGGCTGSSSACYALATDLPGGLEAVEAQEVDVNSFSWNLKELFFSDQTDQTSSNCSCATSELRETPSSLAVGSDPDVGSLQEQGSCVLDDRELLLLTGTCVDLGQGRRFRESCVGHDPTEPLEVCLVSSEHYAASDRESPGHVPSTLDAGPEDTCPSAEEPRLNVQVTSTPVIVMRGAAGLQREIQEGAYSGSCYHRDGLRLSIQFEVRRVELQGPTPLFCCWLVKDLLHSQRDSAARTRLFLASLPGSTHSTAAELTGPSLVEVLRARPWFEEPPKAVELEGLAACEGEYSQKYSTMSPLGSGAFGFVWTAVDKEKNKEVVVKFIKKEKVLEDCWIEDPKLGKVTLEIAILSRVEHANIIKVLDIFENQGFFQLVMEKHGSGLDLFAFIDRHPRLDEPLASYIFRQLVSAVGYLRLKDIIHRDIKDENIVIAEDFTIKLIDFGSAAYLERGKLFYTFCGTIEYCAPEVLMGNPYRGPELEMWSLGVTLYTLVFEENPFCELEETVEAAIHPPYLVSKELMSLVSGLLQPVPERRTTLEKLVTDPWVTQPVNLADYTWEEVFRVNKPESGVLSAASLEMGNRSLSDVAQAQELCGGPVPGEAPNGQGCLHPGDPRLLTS

[35] = biological target: Mitogen-activated protein kinase kinase kinase 8 (Homo sapiens, UniProt P41279); assay: Inhibition of MAP3K8 (unknown origin)
[36] = biological target: Tyrosine-protein kinase Fgr (Homo sapiens) (UniProt P09769); settings: dose 100.0 nM
[37] = biological target: Interleukin-1 receptor-associated kinase 4 (Homo sapiens, UniProt Q9NWZ3); assay: Inhibition of IRAK4 (unknown origin)
[38] = biological target: T2, Serine/threonine-protein kinase MARK1; assay: Inhibition of MARK1 (unknown origin)
[39] = biological target: Mitogen-activated protein kinase kinase kinase kinase 2 (Homo sapiens, UniProt Q12851); assay: Inhibition of MAP4K2 (unknown origin)
[40] = Antiproliferative activity against human CHRF-288-11 cells harboring JAK2T875N mutant measured after 72 hrs by Alamar blue staining based analysis; assay type: functional, cell-based; settings: CHRF-288-11, 72 h
Procedure, shortened: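 Cells were exposed for 72 h at 37 °C under 5% CO2 to compound made up as DMSO stock and diluted in culture medium. Proliferation was then read by Alamar Blue.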

[41] = biological target: T1, Dual specificity protein kinase CLK1; assay: Inhibition of CLK1 (unknown origin)

## N#CCNC(=O)c1ccc(-c2ccnc(Nc3ccc(N4CCOCC4)cc3)n2)cc1 [MOMELOTINIB]
[1]
  pIC50: < 6.00
[2]
  pIC50: < 6.00
[3]
  pIC50: < 6.00
[4]
  pIC50: > 6.00
[5]
  pIC50: > 6.00
[6]
  inhibition: < 50%
[7]
  inhibition: < 50%
[8]
  pIC50: < 6.00
[9]
  pIC50: < 6.00
[10]
  pIC50: < 6.00
[11]
  pIC50: 5.82
[12]
  inhibition: < 50%
[13]
  pIC50: < 6.00
[14]
  pIC50: > 6.00
[15]
  inhibition: < 50%
[16]
  inhibition: < 50%
[17]
  pIC50: > 6.00
[18]
  pIC50: > 6.00
[19]
  pIC50: > 6.00
[20]
  pIC50: < 6.00
[21]
  inhibition: < 50%
[22]
  pIC50: < 6.00
[23]
  pIC50: < 6.00
[24]
  inhibition: > 50%
[25]
  inhibition: < 50%
[26]
  pIC50: < 6.00
[27]
  pIC50: > 6.00
[28]
  pIC50: > 6.00
[29]
  pIC50: > 6.00
[30]
  inhibition: < 50%
[31]
  pIC50: > 6.00
[32]
  inhibition: < 50%
[33]
  inhibition: < 50%
[34]
  pIC50: < 6.00
[35]
  pIC50: > 6.00
[36]
  inhibition: < 50%
[37]
  pIC50: < 6.00
[38]
  pIC50: > 6.00
[39]
  pIC50: > 6.00
[40]
  pIC50: 9.00
[41]
  pIC50: > 6.00
